In data set [1] the target is Sodium-dependent serotonin transporter (Rattus norvegicus, UniProt P31652). Briefly: Displacement of [3H]-Citalopram from SERT in rat brain after 60 mins by scintillation counting analysis. It is filed as tissue-based.
The target in data set [2] is T1, P2X purinoceptor 7 (Homo sapiens, UniProt Q99572).
T1 sequence (Q99572 whole entry): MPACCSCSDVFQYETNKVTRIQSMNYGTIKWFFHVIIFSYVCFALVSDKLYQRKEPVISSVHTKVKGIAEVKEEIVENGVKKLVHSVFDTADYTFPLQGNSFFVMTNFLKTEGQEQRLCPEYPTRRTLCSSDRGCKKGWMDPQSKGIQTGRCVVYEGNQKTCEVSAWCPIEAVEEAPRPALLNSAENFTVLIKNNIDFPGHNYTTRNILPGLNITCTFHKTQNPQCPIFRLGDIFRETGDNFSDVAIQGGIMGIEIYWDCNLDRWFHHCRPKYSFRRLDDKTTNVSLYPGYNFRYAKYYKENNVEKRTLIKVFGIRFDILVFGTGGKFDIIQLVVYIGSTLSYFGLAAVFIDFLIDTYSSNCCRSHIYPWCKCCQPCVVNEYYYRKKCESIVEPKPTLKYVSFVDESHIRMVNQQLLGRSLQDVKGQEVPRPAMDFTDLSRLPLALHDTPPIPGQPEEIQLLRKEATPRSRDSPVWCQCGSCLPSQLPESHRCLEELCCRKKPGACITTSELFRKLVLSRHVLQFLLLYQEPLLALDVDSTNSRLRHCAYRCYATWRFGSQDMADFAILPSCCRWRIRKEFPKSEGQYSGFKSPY
Put plainly: Displacement of [3H]-A804598 from human recombinant P2X7 receptor expressed in human 1321N1 cell membranes after 1 hr by […]. In general terms: Displacement assays read how much labelled ligand stays bound in the presence of the test substance.

Data set [3] has as its target T2, P2X purinoceptor 7 (Mus musculus, UniProt Q9Z1M0).
T2 sequence (Q9Z1M0 whole entry): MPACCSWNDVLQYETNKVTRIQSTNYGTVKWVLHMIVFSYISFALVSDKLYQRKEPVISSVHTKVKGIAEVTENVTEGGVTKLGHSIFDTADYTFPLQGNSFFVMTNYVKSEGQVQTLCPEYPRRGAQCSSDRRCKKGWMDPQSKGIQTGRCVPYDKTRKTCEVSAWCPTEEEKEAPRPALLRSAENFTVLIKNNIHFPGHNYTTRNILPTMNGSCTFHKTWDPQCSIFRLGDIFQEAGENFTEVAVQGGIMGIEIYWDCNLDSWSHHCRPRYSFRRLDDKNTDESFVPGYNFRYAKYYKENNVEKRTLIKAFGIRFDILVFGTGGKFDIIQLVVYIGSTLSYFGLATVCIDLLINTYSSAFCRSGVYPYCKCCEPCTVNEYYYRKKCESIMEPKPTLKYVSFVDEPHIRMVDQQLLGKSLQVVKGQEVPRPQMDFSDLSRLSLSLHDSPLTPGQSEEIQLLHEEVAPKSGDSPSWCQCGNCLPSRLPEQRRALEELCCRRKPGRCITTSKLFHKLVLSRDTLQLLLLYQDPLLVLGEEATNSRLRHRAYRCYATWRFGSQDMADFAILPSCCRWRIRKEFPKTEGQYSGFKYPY
Put plainly: Antagonist activity at mouse P2X7 receptor assessed as inhibition of ATP-induced Ca2+ flux by FLIPR assay.

The target of data set [4] is T3, P2X purinoceptor 7 (Rattus norvegicus, UniProt Q64663).
T3 sequence (Q64663 whole entry): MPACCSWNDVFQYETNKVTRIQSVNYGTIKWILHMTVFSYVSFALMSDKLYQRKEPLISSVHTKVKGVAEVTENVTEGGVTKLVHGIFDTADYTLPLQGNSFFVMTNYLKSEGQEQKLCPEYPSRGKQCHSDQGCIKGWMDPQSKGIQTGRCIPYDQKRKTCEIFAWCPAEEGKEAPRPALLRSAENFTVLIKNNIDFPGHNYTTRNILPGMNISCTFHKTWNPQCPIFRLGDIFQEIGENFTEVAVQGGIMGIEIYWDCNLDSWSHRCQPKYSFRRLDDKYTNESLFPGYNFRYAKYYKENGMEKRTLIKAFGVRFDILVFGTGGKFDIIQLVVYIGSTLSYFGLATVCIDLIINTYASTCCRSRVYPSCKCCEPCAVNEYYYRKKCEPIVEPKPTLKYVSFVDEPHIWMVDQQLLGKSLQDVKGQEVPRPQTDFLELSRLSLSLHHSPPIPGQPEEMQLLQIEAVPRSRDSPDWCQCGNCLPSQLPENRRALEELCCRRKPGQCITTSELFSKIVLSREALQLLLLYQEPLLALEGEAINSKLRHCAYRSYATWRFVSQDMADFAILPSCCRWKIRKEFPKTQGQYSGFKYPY
Put plainly: Antagonist activity at rat P2X7 receptor assessed as inhibition of ATP-induced Ca2+ flux by FLIPR assay. In general terms: A change in cytosolic calcium serves as a functional read-out for many receptors and channels.

In data set [5] the target is T1, P2X purinoceptor 7. Put plainly: Antagonist activity at human recombinant P2X7 receptor expressed in human 1321N1 cells assessed as inhibition of BzATP-induced Ca2+ flux after 30 mins by FLIPR assay. Type of data set: cell-based.
For data set [6], the species on record is Rattus norvegicus. Briefly: Ex-vivo SERT occupancy in Sprague-Dawley rat by autoradiographic analysis. It is filed as functional.
The subject of data set [7] is Rattus norvegicus. Put plainly: Ex-vivo P2X7 receptor occupancy in sc dosed Sprague-Dawley rat brain assessed as inhibition of [3H]A804598 binding after 120 mins by autoradiographic analysis. It is filed as functional.
Data set [8] has as its system Rattus norvegicus. Briefly: Ex-vivo P2X7 receptor occupancy in Sprague-Dawley rat brain assessed as inhibition of [3H]A804598 binding at 10 mg/kg, sc by autoradiographic analysis. It is filed as functional, organism-based. Details: dose 10 mg/kg. An outline of the steps: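 Single subcutaneous dose given to rats; P2X7 occupancy in brain was assessed ex vivo by autoradiography at several times after dosing, with plasma and brain drug levels measured in parallel. n = 3 per time point, mean ± SEM.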

Data set [9] can be described thus: Solubility of the compound at pH 7. It is filed as physicochemical. The note with it: buffer.
The nature of data set [10]: Protein binding in rat brain. It is filed as ADME, tissue-based. The note with it: brain tissue, read-out: PB (converted).
Data set [11] is described as follows: Solubility of the compound at pH 2. Type of data set: physicochemical. To be noted: buffer.
The nature of data set [12]: Apparent permeability from basolateral to apical side in human Caco2 cells at 1 uM after […] by LC/MS/MS analysis. Type of data set: ADME, cell-based. To be noted: Caco-2. (Caco-2 monolayers are a common model of the intestinal barrier.)
Data set [13] can be described thus: Plasma protein binding in rat by equilibrium dialysis method. It is filed as ADME, cell-free. To be noted: read-out: PPB (converted).
Data set [14] in a line: Apparent permeability from apical to basolateral side in human Caco2 cells at 1 uM after 60 mins by LC/MS/MS analysis. It is filed as ADME, cell-based. The note with it: Caco-2.
Data set [15] in a line: Extraction ratio in mouse liver microsomes at 1 uM by LC/MS/MS analysis. The note with it: read-out: ERH. Type of data set: ADME, Microsome.
Data set [16] can be described thus: Plasma protein binding in human by equilibrium dialysis method. To be noted: read-out: PPB (converted). Type of data set: ADME, cell-free.
Data set [17] is described as follows: Extraction ratio in human liver microsomes at 1 uM by LC/MS/MS analysis. Type of data set: ADME, Microsome. The note with it: read-out: ERH.
The nature of data set [18]: Extraction ratio in rat liver microsomes at 1 uM by LC/MS/MS analysis. It is filed as ADME, Microsome. To be noted: read-out: ERH.
The nature of data set [19]: Inhibition of rat nACHR.
In data set [20] the target is T4, Sodium-dependent dopamine transporter (Homo sapiens, UniProt Q01959). Briefly: Inhibition of human dopamine transporter.
The species entered for data set [21] is Rattus norvegicus. Put plainly: Inhibition of rat nACHR at 1 uM relative to control.
For data set [22], the target named is T4, Sodium-dependent dopamine transporter. Briefly: Inhibition of human dopamine transporter at 1 uM relative to control.
The target in data set [23] is T5, Substance-K receptor (Homo sapiens) (UniProt P21452).
T5 sequence (whole entry): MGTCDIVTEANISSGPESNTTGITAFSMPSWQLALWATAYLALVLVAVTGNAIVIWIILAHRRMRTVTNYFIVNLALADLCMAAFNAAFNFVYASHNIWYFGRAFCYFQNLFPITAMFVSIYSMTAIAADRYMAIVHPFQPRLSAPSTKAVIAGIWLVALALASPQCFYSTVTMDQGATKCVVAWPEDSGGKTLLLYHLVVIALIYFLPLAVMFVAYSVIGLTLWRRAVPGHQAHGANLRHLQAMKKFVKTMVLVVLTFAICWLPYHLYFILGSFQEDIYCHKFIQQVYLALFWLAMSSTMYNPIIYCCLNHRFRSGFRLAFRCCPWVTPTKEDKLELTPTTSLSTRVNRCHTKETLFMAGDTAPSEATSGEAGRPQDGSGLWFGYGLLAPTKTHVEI
Briefly: Inhibition of human NK2 receptor at 1 uM relative to control.

The target of data set [24] is T1, P2X purinoceptor 7. Briefly: Antagonist activity at P2X7 receptor in human whole blood assessed as inhibition of BzATP-induced IL1beta release incubated 30 mins prior to BzATP-challenge measured after 1.5 hrs by ELISA.
The target of data set [25] is T1, P2X purinoceptor 7. Briefly: Antagonist activity at P2X7 receptor in human PBMC assessed as inhibition of BzATP-induced IL1beta release incubated 30 mins prior to BzATP-challenge measured after 1.5 hrs by ELISA.
Data set [26] deals with Sodium-dependent serotonin transporter (Homo sapiens, UniProt P31645). Put plainly: Displacement of [3H]-Citalopram from human SERT expressed in human HEK293 cells after 1 hr by scintillation counting analysis. Type of data set: cell-based.
The target of data set [27] is T3, P2X purinoceptor 7. Put plainly: Antagonist activity at rat P2X7 receptor by radioligand binding assay.
Data set [28] has as its system Rattus norvegicus. Briefly: Ex-vivo P2X7 receptor occupancy in sc dosed Sprague-Dawley rat brain assessed as inhibition of [3H]A804598 binding after 15 mins by autoradiographic analysis. It is filed as functional.
Data set [29] relates to Rattus norvegicus. Put plainly: Ex-vivo P2X7 receptor occupancy in Sprague-Dawley rat brain assessed as inhibition of [3H]A804598 binding at 30 mg/kg, sc after 2 hrs by autoradiographic analysis relative to control. It is filed as functional. The note with it: route subcutaneous. An outline of the steps: (§1)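 Rat brain P2X7 occupancy by ex vivo autoradiography after one 30 mg/kg subcutaneous dose, followed over time. Plasma and brain drug levels were measured at the same time points. n = 3 per time point, mean ± SEM.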

In data set [30] the test system is Rattus norvegicus. Put plainly: Ex-vivo P2X7 receptor occupancy in Sprague-Dawley rat brain assessed as inhibition of [3H]A804598 binding at 30 mg/kg, sc by autoradiographic analysis. Type of data set: functional, organism-based. Details: dose 30 mg/kg. An outline of the steps:
as §1

Converted amounts (≈) assume the structure as drawn. The source made the active and inactive calls. No cut-off for these calls is given here.

T4 sequence (Q01959 whole entry): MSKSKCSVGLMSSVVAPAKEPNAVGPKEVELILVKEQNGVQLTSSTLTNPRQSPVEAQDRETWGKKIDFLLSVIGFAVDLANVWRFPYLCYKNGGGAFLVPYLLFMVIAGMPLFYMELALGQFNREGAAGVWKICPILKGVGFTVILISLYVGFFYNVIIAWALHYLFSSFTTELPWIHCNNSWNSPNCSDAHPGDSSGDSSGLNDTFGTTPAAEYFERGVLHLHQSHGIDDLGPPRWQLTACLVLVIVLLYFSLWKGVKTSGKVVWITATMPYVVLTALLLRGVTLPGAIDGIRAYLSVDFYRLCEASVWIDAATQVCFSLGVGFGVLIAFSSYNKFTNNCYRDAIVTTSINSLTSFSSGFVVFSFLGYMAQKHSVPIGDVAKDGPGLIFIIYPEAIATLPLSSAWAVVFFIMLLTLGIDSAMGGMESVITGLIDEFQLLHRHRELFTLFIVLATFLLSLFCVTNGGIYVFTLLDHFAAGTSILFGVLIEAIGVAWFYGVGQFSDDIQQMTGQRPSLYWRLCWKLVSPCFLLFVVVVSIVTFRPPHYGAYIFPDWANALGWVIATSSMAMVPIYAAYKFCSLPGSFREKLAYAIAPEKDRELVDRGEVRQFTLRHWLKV
Sodium-dependent serotonin transporter (Rattus norvegicus, UniProt P31652), sequence (P31652 whole entry): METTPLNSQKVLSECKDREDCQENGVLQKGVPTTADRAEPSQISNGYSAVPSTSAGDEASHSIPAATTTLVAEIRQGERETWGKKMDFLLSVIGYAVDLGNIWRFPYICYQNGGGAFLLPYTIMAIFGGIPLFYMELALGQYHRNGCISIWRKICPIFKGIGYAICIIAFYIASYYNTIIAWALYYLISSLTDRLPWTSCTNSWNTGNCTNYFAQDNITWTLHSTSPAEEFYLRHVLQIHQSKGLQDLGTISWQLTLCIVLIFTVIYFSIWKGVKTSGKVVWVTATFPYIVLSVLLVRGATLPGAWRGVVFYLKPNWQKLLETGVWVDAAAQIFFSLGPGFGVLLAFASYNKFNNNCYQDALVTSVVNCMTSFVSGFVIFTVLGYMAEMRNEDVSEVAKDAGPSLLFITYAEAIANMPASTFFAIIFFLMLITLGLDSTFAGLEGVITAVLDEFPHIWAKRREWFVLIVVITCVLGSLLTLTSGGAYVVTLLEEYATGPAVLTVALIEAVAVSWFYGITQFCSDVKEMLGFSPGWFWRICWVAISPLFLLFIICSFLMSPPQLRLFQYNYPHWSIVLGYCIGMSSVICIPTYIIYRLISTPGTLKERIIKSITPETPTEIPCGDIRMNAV
Sodium-dependent serotonin transporter (Homo sapiens, UniProt P31645), sequence (P31645 whole entry): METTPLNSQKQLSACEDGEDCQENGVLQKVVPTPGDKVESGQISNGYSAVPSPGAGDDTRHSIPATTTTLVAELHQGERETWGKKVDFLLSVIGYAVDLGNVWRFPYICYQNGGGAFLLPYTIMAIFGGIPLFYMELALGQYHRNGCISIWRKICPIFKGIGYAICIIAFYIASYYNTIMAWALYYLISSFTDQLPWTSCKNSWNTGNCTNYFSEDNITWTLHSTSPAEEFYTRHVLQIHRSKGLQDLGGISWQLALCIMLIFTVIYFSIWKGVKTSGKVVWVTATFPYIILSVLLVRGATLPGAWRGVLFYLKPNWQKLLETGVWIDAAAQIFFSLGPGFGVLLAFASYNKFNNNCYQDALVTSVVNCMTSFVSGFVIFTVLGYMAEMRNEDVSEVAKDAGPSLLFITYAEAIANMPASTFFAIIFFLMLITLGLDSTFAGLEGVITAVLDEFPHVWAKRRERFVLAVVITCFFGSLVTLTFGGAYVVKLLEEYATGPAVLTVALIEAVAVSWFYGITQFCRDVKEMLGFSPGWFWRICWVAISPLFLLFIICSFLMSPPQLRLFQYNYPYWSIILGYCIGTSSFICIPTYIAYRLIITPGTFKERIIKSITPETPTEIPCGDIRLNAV

What is called Ki is the dissociation constant of the complex between target and ligand, obtained from inhibition or displacement. In general, IC50 refers to the concentration that inhibits the measured activity by half. By ED50 is commonly meant the dose that gives a 50% effect, or the effect in half of the subjects. As usually defined, the solubility is the dissolved amount per volume that the medium holds. Lower therefore signals little dissolved substance. As usually defined, the Papp B→A is how fast a substance crosses the layer from the basolateral side. By Papp A→B is commonly meant the apparent permeability from the apical to the basolateral side of a cell layer. One may read the inhibition as the drop in the measured response relative to a control, in per cent. A low value points to a response near the control. For the molecule `CN1CCc2c(cccc2C(=O)NCC2(N3CCN(c4ccccc4)CC3)CCCCC2)C1`, the Ki in data set [1] is 20 nM; in data set [2], 12.6 nM; in [26], 15.8 nM; in data set [27], 0.794 nM. Moreover, the concentration for half-maximal inhibition (IC50) was 79.4 nM in data set [3]; 15.8 nM in data set [4]; 20 nM in [5]; 910 nM in [19]; 290 nM in data set [20]; 200 nM in data set [24]. Moreover, the 50% inhibitory concentration (IC50) in [25] is 39.8 nM. Further, the figures for the 50% effective dose (ED50) in data set [6] and in data set [7] were 24 mg/kg and 0.3 mg/kg, respectively. Besides, the result in [8] was Active. Further, the values for the solubility in data set [9] and in [11] were 90 µM (≈ 40.2 µg/mL) and 95 µM (≈ 42.4 µg/mL), respectively. Moreover, the fraction unbound in data set [10] is 0.024; in data set [13], 0.044; in data set [16], 0.165. The Papp B→A at 1 µM in [12] is 2.1 ×10⁻⁶ cm/s. Moreover, the Papp A→B at 1 h, 1 µM in data set [14] was 11 ×10⁻⁶ cm/s. Further, the figures for the hepatic extraction ratio at 1 µM in [15], in data set [17] and in data set [18] were 0.9, 0.9 and 0.86, respectively. Further, the inhibition in [21] is 54%; in data set [22] it was 93%; in data set [23], 68%.

`O=C(NCC1(N2CCN(c3ccccc3)CC2)CCOCC1)c1cccnc1Sc1ccccc1`: the inhibitory constant (Ki) is 3160 nM in data set [1], 12.6 nM in data set [2] and 2 nM in data set [27]. Besides, the IC50 was 31.6 nM in [3], 63.1 nM in [4], 200 nM in data set [24] and 25.1 nM in data set [25]. The 50% effective dose (ED50) in data set [28] was 2.5 mg/kg. The Occ in data set [29] is greater than 50%. The solubility was 31 µM (≈ 15.1 µg/mL) in [9] and 400 µM (≈ 195 µg/mL) in [11]. Besides, the outcome in data set [30] was Active. The fraction unbound in data set [10] is 0.017; in [13] it was 0.029; in data set [16], 0.022. Further, the figures for the hepatic extraction ratio at 1 µM in [15], in data set [17] and in data set [18] were greater than 0.93, greater than 0.95 and greater than 0.92, respectively.
